Results taken from ChEMBL document CHEMBL1152649, “Synthesis, cytotoxicity and human telomerase inhibition activities of a series of 1,2-heteroannelated anthraquinones and anthra[1,2-d]imidazole-6,11-dione homologues” (2009).
Calls of active or inactive are those of the source. No cut-off for these calls is given here.

How the values were obtained:
ACHN = assay: Antiproliferative activity against human ACHN cells assessed as cell growth at 10 uM; type: functional; settings: read-out: Activity
Method in brief: (§1)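 NCI 60 cell line panel, single-dose screen (10^-5 M) run by the developmental therapeutics program protocol. Results are given as growth percent of treated cells relative to untreated control cells for each line.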

NCI-H522 = assay: Antiproliferative activity against human NCI-H522 cells assessed as cell growth at 10 uM; type: functional; settings: read-out: Activity; method in brief: as §1
UO-31 = assay: Antiproliferative activity against human UO31 cells assessed as cell growth at 10 uM; type: functional; settings: read-out: Activity
Method in brief: (§2)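 NCI 60 cell line panel, single dose (10^-5 M), run per the Developmental Therapeutics Program protocol (one dose mean graph). Each result is the growth percentage of treated cells relative to untreated control cells.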

A549 = assay: Antiproliferative activity against human A549 cells assessed as cell growth at 10 uM; type: functional; settings: read-out: Activity; method in brief: as §1
MOLT-4 = assay: Antiproliferative activity against human MOLT4 cells assessed as cell growth at 10 uM; type: functional; settings: read-out: Activity; method in brief: as §1
SK-MEL-2 = assay: Antiproliferative activity against human SK-MEL-2 cells assessed as cell growth at 10 uM; type: functional; settings: read-out: Activity; method in brief: as §1
PC-3 = assay: Antiproliferative activity against human PC3 cells assessed as cell growth at 10 uM; type: functional; settings: read-out: Activity; method in brief: as §1
OVCAR-3 = assay: Antiproliferative activity against human OVCAR-3 cells assessed as cell growth at 10 uM; type: functional; settings: read-out: Activity; method in brief: as §1
KM12 = assay: Antiproliferative activity against human KM12 cells assessed as cell growth at 10 uM; type: functional; settings: read-out: Activity; method in brief: as §1
SF-295 = assay: Antiproliferative activity against human SF295 cells assessed as cell growth at 10 uM; type: functional; settings: read-out: Activity; method in brief: as §1
EKVX = assay: Antiproliferative activity against human EKVX cells assessed as cell growth at 10 uM; type: functional; settings: read-out: Activity; method in brief: as §1
NCI-H23 = assay: Antiproliferative activity against human NCI-H23 cells assessed as cell growth at 10 uM; type: functional; settings: read-out: Activity; method in brief: as §1
SK-MEL-28 = assay: Antiproliferative activity against human SK-MEL-28 cells assessed as cell growth at 10 uM; type: functional; settings: read-out: Activity; method in brief: as §1
SK-MEL-5 = assay: Antiproliferative activity against human SK-MEL-5 cells assessed as cell growth at 10 uM; type: functional; settings: read-out: Activity; method in brief: as §1
786-0 = assay: Antiproliferative activity against human 786-0 cells assessed as cell growth at 10 uM; type: functional; settings: read-out: Activity; method in brief: as §1
[1] = target: Telomerase reverse transcriptase (Homo sapiens) (UniProt O14746); assay: Inhibition of TERT in human H1299 cells assessed as residual transcriptional activity at 10 uM after 24 hrs by SEAP reporter gene assay; values are per cent of control
UACC-62 = assay: Antiproliferative activity against human UACC62 cells assessed as cell growth at 10 uM; type: functional; settings: read-out: Activity; method in brief: as §2
CAKI-1 = assay: Antiproliferative activity against human Caki1 cells assessed as cell growth at 10 uM; type: functional; settings: read-out: Activity; method in brief: as §1
NCI-H460 = assay: Antiproliferative activity against human NCI-H460 cells assessed as cell growth at 10 uM; type: functional; settings: read-out: Activity; method in brief: as §1
SNB-75 = assay: Antiproliferative activity against human SNB75 cells assessed as cell growth at 10 uM; type: functional; settings: read-out: Activity; method in brief: as §2
[2] = target: Telomerase reverse transcriptase (Homo sapiens) (UniProt O14746); assay: Inhibition of telomerase in human H1299 cells up to 100 uM by TRAP assay; type: cell-based
Method in brief: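 PCR-based telomeric repeat amplification protocol (TRAP). The telomerase source was total lysate of H1299 lung cancer cells, with protein measured against BSA standards. Controls were extract without inhibitor and RNase A-treated extract.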

NCI-H322M = assay: Antiproliferative activity against human NCI-H322M cells assessed as cell growth at 10 uM; type: functional; settings: read-out: Activity; method in brief: as §1
HT-29 = assay: Antiproliferative activity against human HT-29 cells assessed as cell growth at 10 uM; type: functional; settings: read-out: Activity; method in brief: as §1
MCF7 = assay: Antiproliferative activity against human MCF7 cells assessed as cell growth at 10 uM; type: functional; settings: read-out: Activity; method in brief: as §1
OVCAR-5 = assay: Antiproliferative activity against human OVCAR5 cells assessed as cell growth at 10 uM; type: functional; settings: read-out: Activity; method in brief: as §1
[3] = Antiproliferative activity against human RPMI8266 cells assessed as cell growth at 10 uM; type: functional; settings: read-out: Activity; method in brief: as §1
NCI/ADR-RES = assay: Antiproliferative activity against human NCI/ADR-RES cells assessed as cell growth at 10 uM; type: functional; settings: read-out: Activity; method in brief: as §1
HCC 2998 = assay: Antiproliferative activity against human HCC2998 cells assessed as cell growth at 10 uM; type: functional; settings: read-out: Activity; method in brief: as §1
U-251 = assay: Antiproliferative activity against human U251 cells assessed as cell growth at 10 uM; type: functional; settings: read-out: Activity; method in brief: as §2
HCT-116 = assay: Antiproliferative activity against human HCT116 cells assessed as cell growth at 10 uM; type: functional; settings: read-out: Activity; method in brief: as §1
DU-145 = assay: Antiproliferative activity against human DU145 cells assessed as cell growth at 10 uM; type: functional; settings: read-out: Activity; method in brief: as §1
SF-268 = assay: Antiproliferative activity against human SF268 cells assessed as cell growth at 10 uM; type: functional; settings: read-out: Activity; method in brief: as §1
[4] = Cytotoxicity against human H1299 cells at 100 uM after 48 hrs by MTT assay; type: functional; settings: NCI-H1299, 48 h
Method in brief: (§3)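 H1299 non-small cell lung cancer cells were grown in RPMI 1640 with 10% FBS, penicillin and streptomycin at 37 °C under 5% CO2. About 2 × 10³ cells per well were seeded and left 24 h. Compounds were dissolved fresh in DMSO, diluted into complete medium and applied for 48 h. MTT was then added for 4 h at 37 °C, followed by lysis buffer (20% SDS, 50% DMF) for 16 h, and absorbance was read at 550 nm.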

M14 = assay: Antiproliferative activity against human M14 cells assessed as cell growth at 10 uM; type: functional; settings: read-out: Activity; method in brief: as §1
[5] = target: Telomerase reverse transcriptase (Homo sapiens) (UniProt O14746); assay: Inhibition of TERT in human H1299 cells assessed as residual transcriptional activity at 1 uM after 24 hrs by SEAP reporter gene assay; values are per cent of control
TK-10 = assay: Antiproliferative activity against human TK10 cells assessed as cell growth at 10 uM; type: functional; settings: read-out: Activity; method in brief: as §2
COLO 205 = assay: Antiproliferative activity against human COLO205 cells assessed as cell growth at 10 uM; type: functional; settings: read-out: Activity; method in brief: as §1
[6] = Cytotoxicity against human H1299 cells at 10 uM after 48 hrs by MTT assay; type: functional; settings: NCI-H1299, 48 h; method in brief: as §3
SK-OV-3 = assay: Antiproliferative activity against human SKOV3 cells assessed as cell growth at 10 uM; type: functional; settings: read-out: Activity; method in brief: as §1
T47D = assay: Antiproliferative activity against human T47D cells assessed as cell growth at 10 uM; type: functional; settings: read-out: Activity; method in brief: as §2
[7] = Antiproliferative activity against human Hs 578T cells assessed as cell growth at 10 uM; type: functional; settings: read-out: Activity; method in brief: as §1
CCRF-CEM = assay: Antiproliferative activity against human CCRF-CEM cells assessed as cell growth at 10 uM; type: functional; settings: read-out: Activity; method in brief: as §1
OVCAR-4 = assay: Antiproliferative activity against human OVCAR4 cells assessed as cell growth at 10 uM; type: functional; settings: read-out: Activity; method in brief: as §1
MDA-MB-231 = assay: Antiproliferative activity against human MDA-MB-231 cells assessed as cell growth at 10 uM; type: functional; settings: read-out: Activity; method in brief: as §1
OVCAR-8 = assay: Antiproliferative activity against human OVCAR8 cells assessed as cell growth at 10 uM; type: functional; settings: read-out: Activity; method in brief: as §1

Chain of Telomerase reverse transcriptase (Homo sapiens) (O14746 whole entry): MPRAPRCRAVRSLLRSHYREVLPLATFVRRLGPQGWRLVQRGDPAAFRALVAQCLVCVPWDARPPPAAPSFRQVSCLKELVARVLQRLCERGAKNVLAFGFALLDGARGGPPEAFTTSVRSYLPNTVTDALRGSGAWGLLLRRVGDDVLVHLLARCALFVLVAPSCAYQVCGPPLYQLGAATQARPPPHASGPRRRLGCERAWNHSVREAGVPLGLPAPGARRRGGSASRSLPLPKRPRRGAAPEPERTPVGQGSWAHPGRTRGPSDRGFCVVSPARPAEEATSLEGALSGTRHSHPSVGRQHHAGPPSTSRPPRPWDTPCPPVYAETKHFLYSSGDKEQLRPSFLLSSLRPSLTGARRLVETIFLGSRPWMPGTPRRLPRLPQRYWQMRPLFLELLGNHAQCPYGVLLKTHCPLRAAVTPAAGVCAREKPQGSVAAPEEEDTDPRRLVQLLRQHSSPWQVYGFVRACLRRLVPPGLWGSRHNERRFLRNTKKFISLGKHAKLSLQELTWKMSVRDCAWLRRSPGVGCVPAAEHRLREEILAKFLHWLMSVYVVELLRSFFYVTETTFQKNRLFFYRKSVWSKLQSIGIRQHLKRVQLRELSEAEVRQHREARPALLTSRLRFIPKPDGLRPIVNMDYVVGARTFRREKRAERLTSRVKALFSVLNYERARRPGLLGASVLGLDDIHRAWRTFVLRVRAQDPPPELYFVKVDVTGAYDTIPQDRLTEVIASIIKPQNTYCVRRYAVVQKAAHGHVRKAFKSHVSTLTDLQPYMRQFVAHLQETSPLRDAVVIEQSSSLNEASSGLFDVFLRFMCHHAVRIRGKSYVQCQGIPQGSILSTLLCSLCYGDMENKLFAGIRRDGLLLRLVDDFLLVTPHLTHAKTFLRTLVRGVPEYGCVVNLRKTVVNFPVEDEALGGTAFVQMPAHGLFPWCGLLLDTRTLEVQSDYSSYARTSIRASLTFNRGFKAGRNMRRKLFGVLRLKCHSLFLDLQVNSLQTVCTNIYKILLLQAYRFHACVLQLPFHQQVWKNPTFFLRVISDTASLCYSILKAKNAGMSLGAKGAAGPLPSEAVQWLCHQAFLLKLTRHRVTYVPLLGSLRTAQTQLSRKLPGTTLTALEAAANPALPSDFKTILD

O=C1c2ccccc2C(=O)c2c1ccc1nc(-c3ccc(Br)cc3)[nH]c21
growth at 10 µM (ACHN): 91.4% | growth at 10 µM (NCI-H522): 76.5% | growth at 10 µM (UO-31): 66.2% | growth at 10 µM (A549): 95% | growth at 10 µM (MOLT-4): 101% | growth at 10 µM (SK-MEL-2): 72.2% | growth at 10 µM (PC-3): 88.7% | growth at 10 µM (OVCAR-3): 100% | growth at 10 µM (KM12): 102% | growth at 10 µM (SF-295): 119% | growth at 10 µM (EKVX): 82.7% | growth at 10 µM (NCI-H23): 93.1% | growth at 10 µM (SK-MEL-28): 131% | growth at 10 µM (SK-MEL-5): 87.1% | growth at 10 µM (786-0): 111% | residual activity [1]: 71% | growth at 10 µM (UACC-62): 105% | growth at 10 µM (CAKI-1): 86.6% | growth at 10 µM (NCI-H460): 96.2% | growth at 10 µM (SNB-75): 87.3% | inhibition [2]: inactive | growth at 10 µM (NCI-H322M): 167% | growth at 10 µM (HT-29): 98.8% | growth at 10 µM (MCF7): 75.3% | growth at 10 µM (OVCAR-5): 93.2% | growth at 10 µM [3]: 95.2% | growth at 10 µM (NCI/ADR-RES): 93.7% | growth at 10 µM (HCC 2998): 98.1% | growth at 10 µM (U-251): 105% | growth at 10 µM (HCT-116): 99.6% | growth at 10 µM (DU-145): 113% | growth at 10 µM (SF-268): 106% | viability at 100 µM [4]: 20% | growth at 10 µM (M14): 102% | residual activity [5]: 89% | growth at 10 µM (TK-10): 280% | growth at 10 µM (COLO 205): 110% | viability at 10 µM [6]: 85% | growth at 10 µM (SK-OV-3): 105% | growth at 10 µM (T47D): 97.3% | growth at 10 µM [7]: 181% | growth at 10 µM (CCRF-CEM): 98.7% | growth at 10 µM (OVCAR-4): 94.1% | growth at 10 µM (MDA-MB-231): 92.3% | growth at 10 µM (OVCAR-8): 96.3%

COc1cc(-c2nc3ccc4c(c3[nH]2)C(=O)c2ccccc2C4=O)ccc1O
growth at 10 µM (ACHN): 100% | growth at 10 µM (NCI-H522): 71.5% | growth at 10 µM (UO-31): 80.7% | growth at 10 µM (A549): 97.9% | growth at 10 µM (MOLT-4): 96.4% | growth at 10 µM (SK-MEL-2): 82.2% | growth at 10 µM (PC-3): 88.1% | growth at 10 µM (OVCAR-3): 125% | growth at 10 µM (KM12): 113% | growth at 10 µM (SF-295): 127% | growth at 10 µM (EKVX): 89.1% | growth at 10 µM (NCI-H23): 103% | growth at 10 µM (SK-MEL-28): 132% | growth at 10 µM (SK-MEL-5): 88.1% | growth at 10 µM (786-0): 109% | residual activity [1]: 50% | growth at 10 µM (UACC-62): 92.2% | growth at 10 µM (CAKI-1): 134% | growth at 10 µM (NCI-H460): 90.1% | growth at 10 µM (SNB-75): 86% | inhibition [2]: inactive | growth at 10 µM (NCI-H322M): 107% | growth at 10 µM (HT-29): 101% | growth at 10 µM (MCF7): 57.5% | growth at 10 µM (OVCAR-5): 97.1% | growth at 10 µM [3]: 81% | growth at 10 µM (NCI/ADR-RES): 103% | growth at 10 µM (HCC 2998): 103% | growth at 10 µM (U-251): 103% | growth at 10 µM (HCT-116): 90.4% | growth at 10 µM (DU-145): 88.1% | growth at 10 µM (SF-268): 107% | viability at 100 µM [4]: 38% | growth at 10 µM (M14): 114% | residual activity [5]: 85% | growth at 10 µM (TK-10): 174% | growth at 10 µM (COLO 205): 101% | viability at 10 µM [6]: 70% | growth at 10 µM (SK-OV-3): 113% | growth at 10 µM (T47D): 83.9% | growth at 10 µM [7]: 167% | growth at 10 µM (CCRF-CEM): 94.7% | growth at 10 µM (OVCAR-4): 83% | growth at 10 µM (MDA-MB-231): 87.9% | growth at 10 µM (OVCAR-8): 93.4%
